According to ChEMBL document CHEMBL3046718, “Synthesis and herbicidal activity of 5-(4-hydroxybenzyl)-2-thioxoimidazolidin-4-one esters” (2011):

Key:
Type in all cases: functional
Arabidopsis thaliana = experiment: Herbicidal activity against Arabidopsis thaliana assessed as inhibition of seed germination at 200 ug/ml relative to control
Summary of the method: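 Five sterilized Arabidopsis thaliana […] per well in 24-well sterile plates, each with 100 μL of test solution at 200 mg/L, grown in an illumination incubator. Distilled water served as blank and metazachlor as positive control. Inhibitory ratio (0–100%) was scored against distilled water.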

Zea mays [1] = experiment: Herbicidal activity against Zea mays (maize) assessed as inhibition of root growth at 200 ug/ml relative to control; settings: read-out: GI
Summary of the method: (§1)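 Seedlings were grown in an illumination incubator from ten Zea mays seeds or five Triticum aestivum seeds per plate, on filter paper wetted with 2 mL of test solution at 200 mg/L. Distilled water served as blank and metazachlor as positive control. Inhibitory ratio (0–100%) was scored against distilled water.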

Triticum aestivum [2] = experiment: Herbicidal activity against Triticum aestivum (wheat) assessed as inhibition of height growth at 200 ug/ml relative to control; settings: read-out: GI; summary of the method: as §1
Triticum aestivum [3] = experiment: Herbicidal activity against Triticum aestivum (wheat) assessed as inhibition of root growth at 200 ug/ml relative to control; settings: read-out: GI; summary of the method: as §1
Zea mays [4] = experiment: Herbicidal activity against Zea mays (maize) assessed as inhibition of height growth at 200 ug/ml relative to control; settings: read-out: GI; summary of the method: as §1
Setaria viridis [5] = experiment: Herbicidal activity against Setaria viridis (green foxtail) at 1000 g/ha treated as pre-emergence under greenhouse condition
Echinochloa crus-galli [6] = experiment: Herbicidal activity against Echinochloa crus-galli (barnyard grass) at 1000 g/ha treated as pre-emergence under greenhouse condition
Echinochloa crus-galli [7] = experiment: Herbicidal activity against Echinochloa crus-galli (barnyard grass) at 1000 g/ha treated as post-emergence under greenhouse condition
Setaria viridis [8] = experiment: Herbicidal activity against Setaria viridis (green foxtail) at 1000 g/ha treated as post-emergence under greenhouse condition
Stellaria media [9] = experiment: Herbicidal activity against Stellaria media at 1000 g/ha treated as post-emergence under greenhouse condition
Stellaria media [10] = experiment: Herbicidal activity against Stellaria media at 1000 g/ha treated as pre-emergence under greenhouse condition

Compound | inhibition at 200 µg/mL (Arabidopsis thaliana) [%] | inhibition of growth at 200 µg/mL (Zea mays [1]) [%] | inhibition of growth at 200 µg/mL (Triticum aestivum [2]) [%] | inhibition of growth at 200 µg/mL (Triticum aestivum [3]) [%] | inhibition of growth at 200 µg/mL (Zea mays [4]) [%] | inhibition at 1000 g/ha (Setaria viridis [5]) [%] | inhibition at 1000 g/ha (Echinochloa crus-galli [6]) [%] | inhibition at 1000 g/ha (Echinochloa crus-galli [7]) [%] | inhibition at 1000 g/ha (Setaria viridis [8]) [%] | inhibition at 1000 g/ha (Stellaria media [9]) [%] | inhibition at 1000 g/ha (Stellaria media [10]) [%]
COc1cc(C(=O)Oc2ccc(CC3NC(=S)NC3=O)cc2)cc(OC)c1OC (configuration not stated) | 10 | 19.9 | 42.3 | 59.7 | 22.1 | – | – | – | – | – | –
O=C(Cc1cc(C(F)(F)F)cc(C(F)(F)F)c1)Oc1ccc(CC2NC(=S)NC2=O)cc1 (configuration not stated) | 5 | 71.5 | 65.5 | 32.7 | 45.5 | – | – | – | – | – | –
O=C(/C=C/c1ccccc1)Oc1ccc(CC2NC(=S)NC2=O)cc1 (configuration not stated) | 10 | 77.9 | 33.8 | 2.5 | 52.7 | – | – | – | – | – | –
O=C(Cc1ccccc1)Oc1ccc(CC2NC(=S)NC2=O)cc1 (configuration not stated) | 20 | 58.1 | 34.9 | 42.1 | 53.9 | – | – | – | – | – | –
Cc1ccccc1C(=O)Oc1ccc(CC2NC(=S)NC2=O)cc1 (configuration not stated) | 60 | 33.5 | 5.8 | 20.7 | 53.2 | – | – | – | – | – | –
O=C(Oc1ccc(CC2NC(=S)NC2=O)cc1)c1ccc(Cl)c(Cl)c1 (configuration not stated) | 40 | 24.1 | -15.8 | 7 | 36.7 | – | – | – | – | – | –
COc1ccccc1C(=O)Oc1ccc(CC2NC(=S)NC2=O)cc1 (configuration not stated) | 50 | -29 | 81.3 | 79.1 | -26.2 | – | – | – | – | – | –
O=C(Oc1ccc(CC2NC(=S)NC2=O)cc1)c1cccs1 (configuration not stated) | 20 | -24.7 | -1.2 | 15.5 | 11.6 | – | – | – | – | – | –
Cc1cccc(C)c1N(Cn1cccn1)C(=O)CCl [METAZACHLOR] | 70 | 83 | 78.6 | 77.7 | 79 | – | – | – | – | – | –
O=C(Oc1ccc(CC2NC(=S)NC2=O)cc1)c1ccc(Cl)c([N+](=O)[O-])c1 (configuration not stated) | 50 | 44.2 | -3.7 | 2.6 | 54.4 | – | – | – | – | – | –
O=C(Oc1ccc(CC2NC(=S)NC2=O)cc1)c1ccccc1[N+](=O)[O-] (configuration not stated) | 40 | 7.6 | 3.7 | 10.6 | 63.6 | – | – | – | – | – | –
O=C(Oc1ccc(CC2NC(=S)NC2=O)cc1)c1ccc([N+](=O)[O-])cc1 (configuration not stated) | 40 | 100 | -24.6 | -25.8 | 100 | 50 | 50 | 0 | 0 | 0 | 60
O=C(COc1ccc(Cl)cc1Cl)Oc1ccc(CC2NC(=S)NC2=O)cc1 (configuration not stated) | 50 | 74.9 | 97.8 | 99.6 | 65.5 | – | – | – | – | – | –
O=C(Oc1ccc(CC2NC(=S)NC2=O)cc1)c1cc([N+](=O)[O-])cc([N+](=O)[O-])c1 (configuration not stated) | 5 | 71 | 86.2 | 18.8 | 27.8 | – | – | – | – | – | –
CC(C)(C)c1ccc(C(=O)Oc2ccc(CC3NC(=S)NC3=O)cc2)cc1 (configuration not stated) | 10 | 22.5 | 55.5 | 25.9 | 30.9 | – | – | – | – | – | –
Cc1ccc(C(=O)Oc2ccc(CC3NC(=S)NC3=O)cc2)cc1 (configuration not stated) | 60 | 38.7 | 1.27 | 16.8 | 27.9 | – | – | – | – | – | –
O=C(Oc1ccc(CC2NC(=S)NC2=O)cc1)c1ccc(-c2ccccc2)cc1 (configuration not stated) | 5 | 48.7 | 20.9 | 3.2 | 42.4 | – | – | – | – | – | –
O=C(Oc1ccc(CC2NC(=S)NC2=O)cc1)c1cccc(Cl)c1 (configuration not stated) | 70 | 22.1 | 8.8 | 47.5 | 41.7 | – | – | – | – | – | –

Compound | inhibition at 200 µg/mL (Arabidopsis thaliana) [%] | inhibition of growth at 200 µg/mL (Zea mays [1]) [%] | inhibition of growth at 200 µg/mL (Triticum aestivum [2]) [%] | inhibition of growth at 200 µg/mL (Triticum aestivum [3]) [%] | inhibition of growth at 200 µg/mL (Zea mays [4]) [%] | inhibition at 1000 g/ha (Setaria viridis [5]) [%] | inhibition at 1000 g/ha (Echinochloa crus-galli [6]) [%] | inhibition at 1000 g/ha (Echinochloa crus-galli [7]) [%] | inhibition at 1000 g/ha (Setaria viridis [8]) [%] | inhibition at 1000 g/ha (Stellaria media [9]) [%] | inhibition at 1000 g/ha (Stellaria media [10]) [%]
O=C(Oc1ccc(CC2NC(=S)NC2=O)cc1)c1ccco1 (configuration not stated) | 40 | 60.7 | 27.5 | 30.3 | 72.8 | – | – | – | – | – | –
O=C(Oc1ccc(CC2NC(=S)NC2=O)cc1)c1cccc([N+](=O)[O-])c1 (configuration not stated) | 20 | -16.3 | 20.6 | 16.3 | 3.9 | – | – | – | – | – | –
COc1ccc(C(=O)Oc2ccc(CC3NC(=S)NC3=O)cc2)c(OC)c1 (configuration not stated) | 20 | -11.6 | -2.9 | 10.7 | 19.6 | – | – | – | – | – | –
O=C(Oc1ccc(CC2NC(=S)NC2=O)cc1)c1ccccc1Cl (configuration not stated) | 30 | 5.9 | 24.7 | 53.4 | 53.4 | – | – | – | – | – | –
O=C(COc1ccc(Cl)cc1)Oc1ccc(CC2NC(=S)NC2=O)cc1 (configuration not stated) | 40 | 59.4 | 95.2 | 99.6 | 16.4 | – | – | – | – | – | –
O=C(Oc1ccc(CC2NC(=S)NC2=O)cc1)c1ccc(Cl)cc1 (configuration not stated) | 40 | 8.6 | -12.9 | -13.6 | 23.5 | – | – | – | – | – | –
COc1ccc(C(=O)Oc2ccc(CC3NC(=S)NC3=O)cc2)cc1OC (configuration not stated) | 50 | 64.2 | 26.1 | 43.1 | 57.9 | – | – | – | – | – | –
COc1cccc(C(=O)Oc2ccc(CC3NC(=S)NC3=O)cc2)c1OC (configuration not stated) | 20 | 11.2 | -10.9 | 20.9 | 6.7 | – | – | – | – | – | –
O=C(Oc1ccc(CC2NC(=S)NC2=O)cc1)c1ccccc1F (configuration not stated) | 30 | -30.2 | 48.4 | 57.9 | -19.4 | – | – | – | – | – | –
O=C(Oc1ccc(CC2NC(=S)NC2=O)cc1)c1ccc(Br)cc1 (configuration not stated) | 60 | 22 | 5.2 | -48 | 14.7 | – | – | – | – | – | –
O=C(Cc1cccc2ccccc12)Oc1ccc(CC2NC(=S)NC2=O)cc1 (configuration not stated) | 10 | 88 | 100 | 56.7 | 77.4 | 50 | 50 | 0 | 0 | 0 | 60
COc1ccc(C(=O)Oc2ccc(CC3NC(=S)NC3=O)cc2)cc1 (configuration not stated) | 30 | 17.8 | 25.1 | 32.2 | 33.5 | – | – | – | – | – | –
O=C(Oc1ccc(CC2NC(=S)NC2=O)cc1)c1ccccc1 (configuration not stated) | 10 | 44.5 | -11.1 | 16.2 | 26.6 | – | – | – | – | – | –
CC(=O)Oc1ccc(CC2NC(=S)NC2=O)cc1 (configuration not stated) | 10 | -6.7 | -3.6 | 20.9 | -14.5 | – | – | – | – | – | –
O=C(Oc1ccc(CC2NC(=S)NC2=O)cc1)c1ccc(F)cc1 (configuration not stated) | 20 | 66.3 | -22.9 | -8.5 | 32.8 | – | – | – | – | – | –
O=C(Cc1ccc(F)cc1)Oc1ccc(CC2NC(=S)NC2=O)cc1 (configuration not stated) | 20 | 77.3 | 50.2 | 86.6 | 70.1 | – | – | – | – | – | –
Cc1cccc(C(=O)Oc2ccc(CC3NC(=S)NC3=O)cc2)c1 (configuration not stated) | 50 | 61.3 | -14.8 | 12.7 | 62.8 | – | – | – | – | – | –
